# Assay outcomes as filed in PubChem BioAssay.
# Sampled rows, rich in hits. Any-hit rate of the full collection: about 3.1%.
# ADAM10 inh: inhibitors of human ADAM10. inhibition, % at 7 µM. recombinant ADAM10, EDANS/DABCYL FRET peptide cleavage, 3 h. AID 720582. 370,000 tested, 0.62% active;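 active = inhibition above a per-campaign cutoff equal to the mean of compounds falling between control-based bounds plus 3 SD, cut at about 20% in these data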;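 note: 0% = DMSO wells while the 100% control is not disclosed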
# ADAM17 inh: inhibits human ADAM17; P78536; 370,000 tested, 0.83% active; inhibition, % at 6.95 µM; recombinant ADAM17, EDANS/DABCYL FRET peptide cleavage;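 active = inhibition above the mean of compounds lying between control limits plus 3 SD, set per campaign, cut at about 8.5% in these data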;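 note: 0% = DMSO-only wells as the low control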
# Target sequence (P78536 215-824 limits assumed): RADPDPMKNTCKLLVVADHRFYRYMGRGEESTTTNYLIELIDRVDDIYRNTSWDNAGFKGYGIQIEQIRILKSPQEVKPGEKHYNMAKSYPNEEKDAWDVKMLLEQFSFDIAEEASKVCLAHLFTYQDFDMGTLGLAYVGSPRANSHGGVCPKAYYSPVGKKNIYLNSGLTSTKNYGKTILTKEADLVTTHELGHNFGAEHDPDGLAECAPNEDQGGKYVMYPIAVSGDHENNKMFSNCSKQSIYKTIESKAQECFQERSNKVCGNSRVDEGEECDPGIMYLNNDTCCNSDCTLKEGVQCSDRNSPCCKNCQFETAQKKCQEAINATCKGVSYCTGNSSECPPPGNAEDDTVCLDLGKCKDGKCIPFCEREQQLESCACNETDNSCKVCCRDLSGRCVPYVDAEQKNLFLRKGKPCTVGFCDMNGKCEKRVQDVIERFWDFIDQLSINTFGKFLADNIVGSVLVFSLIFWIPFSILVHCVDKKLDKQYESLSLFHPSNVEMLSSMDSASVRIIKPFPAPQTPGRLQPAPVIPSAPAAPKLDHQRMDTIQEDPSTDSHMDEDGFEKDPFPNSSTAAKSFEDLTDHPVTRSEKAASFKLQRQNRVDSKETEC
# aDG glyco up: increases alpha dystroglycan glycosylation; activation, % at 10 µM; Pro5-aDG cells, alpha-DG glycosylation AlphaScreen (IIH6); 0% Pro5, 100% B10-LARGE cell signal; 360,000 tested, 0.22% active; AID 624168;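 active = activation of at least 8% versus controls, or a plate z-score of at least 8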;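 note: Pro5 are CHO cells carrying HIG-tagged alpha-DG that lacks glycosylation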
# Lipid droplet: hepatic lipid droplet formation modulation. AML12 mouse hepatocytes, oleate lipid droplets, BODIPY imaging. 240,000 tested, 0.4% active. inhibition, % at 6.5 µM;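 active = lipid droplet intensity inhibited by at least 50%, with more than 500 cells counted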
#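 Assay system: AML12 hepatocytes (mouse); Probe or stimulus: oleic acid at 100 µM to induce lipid droplet formation; Dosing: compound at 6.5 µM only; Schedule: compound with oleate, overnight; Detection: fluorescence imaging, 20x objective, two fields per well; Measure: % inhibition of lipid droplet signal.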
# V-ATPase pH: regulators of yeast V-ATPase proton transport. 350,000 tested, 0.37% active. S. cerevisiae, pHLuorin cytosolic pH fluorescence. response, % at 10 µM. AID 504577; in the data active = response mostly above about 7.3%, no sharp cut-off; inactive = mostly below about 5.4%; note: actives read high
# MPTP block: inhibitors of mitochondrial permeability transition pore; isolated mouse mitochondria, Ca2+ swelling absorbance, 30 min; inhibition, % at 10 µM; 360,000 tested, 1.4% active; AID 602449;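 active = inhibition of 50% or more, scaled per plate between neutral and stimulator controls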;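 note: 0% = DMSO wells given calcium and 100% = 1 mM EGTA wells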
# Lipid drop inh: confirmation of inhibitors of hepatic lipid droplet formation; shares compounds with Lipid droplet; AML12 mouse hepatocytes, BODIPY lipid droplet imaging; droplets induced with 100 µM oleic acid; inhibition, % at 5.2 µM; 870 tested, 65% active; AID 463183;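 active = inhibition of lipid droplet metric at least 50%, with more than 300 cells in each of four replicates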;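 note: plate controls were DMSO with oleic acid for no effect and 5 µM Triacsin-C for full effect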
# AML12 tox img: counter-screen for cytotoxicity in AML12 mouse hepatocytes; shares compounds with Lipid droplet; DAPI nuclear morphology cytotoxicity imaging; stronger effect = higher value; cells fed 100 µM oleate overnight; z-score at 5 µM; 870 tested, 3% active; in the data active = z-score above about 6.3;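 note: compound exposure lasted overnight at 37 °C before fixation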
# AML12 tox conf: confirmation of cytotoxicity in AML12 mouse hepatocytes | AML12 mouse hepatocyte viability, ATP luminescence; cells loaded with 100 µM oleic acid | cytotoxicity, % at 50 µM | 530 tested, under 10 active | shares compounds with Lipid droplet | AID 463219;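 active = cytotoxicity above 50% in each of four replicates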;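 note: compound exposure lasted overnight at 37 °C before the ATP read; 0% = DMSO-treated cells and 100% = wells with no cells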
# * = called active by the depositor; i = inactive; x = not tested or not shown.
SMILES,ADAM10 inh,ADAM17 inh,aDG glyco up,Lipid droplet,V-ATPase pH,MPTP block,others
COc1ccc(CN2C(=O)NC(=O)/C(=C/c3ccc([N+](=O)[O-])s3)C2=O)cc1,-8.6,-2.5,0.4,21.2,132.8*,33.6,
Cc1nn(Cc2ccc(Cl)cc2Cl)c(Cl)c1C(=O)O,-0.3,0.6,-0.2,-13.8,-2.0,-1.9,
CC(C)n1c(O)c(C2c3cc(Cl)ccc3Oc3[nH]c(=O)n(C(C)C)c(=O)c32)c(=O)[nH]c1=O (stereo not given),x,x,-0.3,x,17.5*,0.8,
O=C(CN1C(=O)[C@@H](Cc2c[nH]c3ccccc23)N=C(c2ccccc2)c2ccccc21)NC1CCCCC1,12.2,8.4,x,x,x,x,
COc1ccccc1N1C(=O)NC(=O)/C(=C/c2ccc([N+](=O)[O-])s2)C1=O,-2.6,0.1,x,-8.2,125.3*,x,
N=c1c2c(n(Cc3ccc(Cl)cc3Cl)c3c1CCC3)CCCC2,x,x,0.1,-66.1,12.5*,-0.4,
COc1ccc(CN2C(=O)C(CC(=O)NCc3ccco3)CC(C(=O)N(C)C)=C2C)cc1 (stereo not given),-13.5,-3.8,-0.1,x,0.1,-1.3,
O=C1NC(=O)N(Cc2ccc(F)cc2)C(=O)/C1=C\c1ccc([N+](=O)[O-])s1,-12.6,-7.2,0.1,1.3,101.2*,21.0,
COc1cc(C=NNC(=S)Nc2ccc(S(=O)(=O)N3CCCCC3)cc2)cc(OC)c1OC,-5.7,1.7,0.1,x,3.2,0.8,
N#CC1=C(N)Oc2c(c(=O)oc3ccccc23)C1c1ccncc1 (stereo not given),-6.5,-1.3,0.3,x,-3.6,-1.5,
COC(=O)C1=C(N)Oc2c(c(=O)oc3ccccc23)C1c1cccnc1 (stereo not given),-6.5,-5.4,-0.2,-5.2,27.1*,-10.7,
CC(=O)c1c(O)n(-c2cccc(Cl)c2)c(=O)[nH]c1=O (tested in a mixture with another compound),-11.0,-4.3,0.1,4.2,0.7,0.7,
CC(=O)OC(C)(C)/C=C/C(=O)[C@](C)(O)[C@H]1[C@H](O)C[C@@]2(C)[C@@H]3CC=C4[C@H](C[C@H](O)C(=O)C4(C)C)[C@]3(C)C(=O)C[C@]12C,x,x,2.7,136.6*,-4.6,-2.5,
O=C1NC(=S)N(c2ccccc2)C(=O)/C1=C/c1ccco1,3.4,-2.0,0.1,-24.5,7.6*,0.1,
COc1ccc(N2C(=O)NC(=O)/C(=C/c3ccc([N+](=O)[O-])s3)C2=O)cc1,5.1,-5.1,0.3,1.0,100.5*,33.7,
CN1C(=O)[C@@]23C[C@]4(c5c[nH]c6ccccc56)c5ccccc5N(S(=O)(=O)c5ccccc5)[C@@H]4N2C(=O)[C@@H]1SS3,-1.5,-2.4,x,x,x,x,
c1cncc(-c2ccc3n2Cc2cnnn2-c2ccccc2-3)c1,-117.5,-32.7,x,x,x,x,
CC(=O)OC(C)(C)/C=C/C(=O)C(C)(O)C1C(O)CC2(C)C3CC=C4C(CC(O)C(=O)C4(C)C)C3(C)C(=O)CC12C (stereo not given),-13.3,-3.7,1.2,x,-0.1,-0.9,
COc1ccc(CN2C(=O)NC(=O)/C(=C\c3ccco3)C2=O)cc1,9.4,-3.8,0.2,x,4.2,-0.9,
CC(C)OCCCNC(=O)c1c(N)n(CC2CCCO2)c2nc3ccccc3nc12 (stereo not given),i,i,0.2,51.0*,x,-0.2,Lipid drop inh=60.1;AML12 tox img=-0.589;AML12 tox conf=1.9
COc1cccc(N2C(=O)NC(=O)/C(=C/c3ccc([N+](=O)[O-])s3)C2=O)c1,-5.9,0.2,0.3,-0.5,111.5*,15.6,
S=C1CN=C(c2ccccc2)c2cc(Cl)ccc2N1,5.5,2.5,0.0,2.1,25.0*,-0.5,
COC(=O)C1(N(C)c2ccccc2)CCN(Cc2ccccc2)CC1,0.4,-0.6,x,x,x,x,
